# Compound activity as filed in PubChem.
# Most compounds without a hit are left out; they make up all but 2.2% or so of the library.
# DAGLB inh – DAGLB lipase inhibitors, primary screen, biochemical, fluorescence, HTS | Diacylglycerol lipase-beta (Homo sapiens), Q8NCG7 | HEK293T DAGLB membrane lysate, EnzChek fluorogenic substrate | inhibition, % at 5.17 µM | 0.059% of 340,000 active; in the data active means inhibition above about 34%;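 further: 0% = enzyme with vehicle and 100% = wells lacking enzyme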
# GPR7 antagonist – GPR7 receptor antagonists, primary screen, cell-based, fluorescence, single concentration; GPR7-expressing cells, fluorescence antagonist assay; Neuropeptides B/W receptor type 1 (Homo sapiens), P48145; inhibition, % at 4.4 µM; 1.1% of 290,000 active; in the data active means inhibition above about 16%, passing the limit was not always enough;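 further: cells stimulated with the agonist NPW; 0% = agonist with vehicle and 100% = vehicle without agonist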
# HCV NS3 hel inh – inhibitors of HCV NS3 helicase, primary screen, biochemical, Cy5 molecular beacon fluorescence; Hepatitis C virus NS3 helicase; NS3 helicase DNA unwinding; inhibition, % at 10.9 µM; 0.56% of 290,000 active;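 active means inhibition above the mean of all tested compounds plus 3 SD, set per campaign, cut at about 35% in these data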;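 further: 0% = DMSO wells and 100% = thioflavine S control wells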
#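 Assay system – hepatitis C virus NS3 helicase domain fragment enzyme · Buffer or medium – MOPS pH 6.5, MgCl2, DTT, Tween20, BSA · Reagent – Cy5/quencher beacon DNA duplex and ATP to start · Compound – single 10.9 µM dose · Timing – 1 h at 25 °C · Technique – Cy5 beacon fluorescence read at start and 1 h · Measure – % inhibition of unwinding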
# DNA FID counter-1 – compounds displacing fluorescent DNA intercalator, primary screen, artefact control for HCV NS3 helicase inhibitor project, biochemical, FID fluorescence. 0.17% of 290,000 active. inhibition, % at 7.9 µM. DNA fluorescent intercalator displacement;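 further: 0% = vehicle and 100% = reference compound; higher means more ethidium bromide displaced from hairpin DNA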
# GRK2 aptamer HTS – compounds blocking aptamer binding on GRK2 – biochemical, human GRK2, bead flow cytometry, HTS, primary screen | inhibition of aptamer binding, % at 10 µM | FAM-aptamer displacement from GRK2 | Beta-adrenergic receptor kinase 1 (Homo sapiens), P25098 | 0.59% of 330,000 active;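 active means inhibition of aptamer binding above 40%, roughly 3 SD of noise, on plates passing a quality check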;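 further: median bead fluorescence of bound FAM aptamer so fluorescent compounds give negative values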
# Target sequence (P25098 whole entry, looked up): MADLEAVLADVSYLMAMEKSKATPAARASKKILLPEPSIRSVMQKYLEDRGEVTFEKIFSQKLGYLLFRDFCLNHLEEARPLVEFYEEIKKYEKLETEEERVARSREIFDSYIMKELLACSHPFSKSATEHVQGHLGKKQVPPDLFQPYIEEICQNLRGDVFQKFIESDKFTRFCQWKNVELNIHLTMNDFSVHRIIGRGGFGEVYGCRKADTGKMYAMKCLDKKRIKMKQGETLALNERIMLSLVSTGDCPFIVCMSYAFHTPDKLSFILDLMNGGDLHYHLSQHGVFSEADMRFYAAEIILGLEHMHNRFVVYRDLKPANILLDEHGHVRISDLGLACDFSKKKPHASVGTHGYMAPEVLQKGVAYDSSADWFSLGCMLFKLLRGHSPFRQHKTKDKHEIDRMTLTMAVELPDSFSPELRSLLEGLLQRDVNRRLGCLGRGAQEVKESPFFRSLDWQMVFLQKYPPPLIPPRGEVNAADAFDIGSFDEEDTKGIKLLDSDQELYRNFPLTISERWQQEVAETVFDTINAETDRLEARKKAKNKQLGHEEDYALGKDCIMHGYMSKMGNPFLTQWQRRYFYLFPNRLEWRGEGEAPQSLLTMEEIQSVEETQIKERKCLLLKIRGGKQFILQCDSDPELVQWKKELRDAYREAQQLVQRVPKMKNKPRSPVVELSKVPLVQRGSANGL
# HCV core dimer – inhibitors of HCV core protein dimerization, primary screen, biochemical, TR-FRET, high-throughput. AID 1899, 2009. TR-FRET GST/Flag-core106 dimerization, 1536-well. inhibition, % at 5 µM. 0.33% of 300,000 active;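 active means inhibition above the mean of all tested compounds plus 3 SD, set per screening campaign, cut at about 45% in these data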
#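 System: GST-tagged and Flag-tagged HCV core protein residues 1-106 / Input: core106 proteins, GST 13.5 nM and Flag 17 nM / Buffer or medium: KF-containing HEPES buffer, pH 7.45, DTT, CHAPS, BSA / Probe or stimulus: Eu-anti-GST and XL665-anti-Flag labelled anti-tag antibodies / Schedule: 4 h, 22.5 °C incubation / Technique: TR-FRET 671 and 617 nm emission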
# NS3 hel confirm – HCV NS3 helicase inhibitors, retest, confirmation, biochemical, Cy5 molecular beacon fluorescence, triplicate | shares compounds with HCV NS3 hel inh | NS3 helicase DNA unwinding | inhibition, % at 10.9 µM | 31% of 1,600 active | AID 1943, 2009;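 active means inhibition above the mean of all tested compounds plus 3 SD, cutoff set per campaign, cut at about 36% in these data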
# DNA FID counter-2 – compounds displacing fluorescent DNA intercalator, artefact control for HCV NS3 helicase inhibitor project, biochemical, FID fluorescence, triplicate. 4% of 1,600 active. AID 1945, 2009. DNA fluorescent intercalator displacement. shares compounds with HCV NS3 hel inh. inhibition, % at 7.9 µM;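 further: 0% = vehicle and 100% = reference compound; higher means more displacement of ethidium bromide from the DNA hairpin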
# * hit, by the source's call; / = no result given. Unless noted, no stated cut-off is given here; in the data, active means inhibition above about 37%; inactive means the rest.
SMILES,DAGLB inh,GPR7 antagonist,HCV NS3 hel inh,DNA FID counter-1,GRK2 aptamer HTS,HCV core dimer,NS3 hel confirm,DNA FID counter-2
CC(C)c1ccc(-n2c(O)c(/C=N/NC(=O)c3ccccc3O)c(=O)[nH]c2=S)cc1,18,0,74*,-30,0,5,74*,21
O=C(O)Cn1cc(/C=C2\C(=O)NC(=O)N(c3ccc(Br)cc3)C2=O)c2ccccc21,8,-13,49*,-12,0,7,28,-8
CSc1nc(N)c(N=Nc2ccc([As](=O)(O)O)cc2)c(=O)[nH]1,-1,-6,1,3,5,-5,/,/
O=C(N/N=C/c1c(O)n(C2CCCCC2)c(=S)[nH]c1=O)c1ccccc1O,15,5,-17,-15,0,10,/,/
Cc1ccccc1N1C(=O)/C(=C/c2ccco2)C(=O)NC1=S,/,1,81*,8,100*,70*,83*,21
O=c1[nH]c(=S)n(-c2ccccc2F)c(O)c1C=Nc1ccc(N2CCOCC2)cc1,3,-8,54*,-18,0,2,18,-24
CNS(=O)(=O)c1ccc(-c2ccc(C=C3C(=O)NC(=O)NC3=O)o2)cc1,1,-1,45*,0,1,4,-28,6
COc1ccc(CN2C(=O)NC(=O)/C(=C/c3ccoc3)C2=O)cc1,-21,-9,54*,-20,4,8,17,15
NNC(=O)CN1C(=O)CN=C(c2ccccc2)c2cc(Br)ccc21,2,-11,54*,-33,4,-4,-14,-29
O=c1[nH]c(=S)n(CCC2=CCCCC2)c(O)c1/C=N/N1CCOCC1,/,-10,41*,-17,0,9,-8,11
COC(=O)C1=C(c2c(C)noc2C)C[C@@H]2CC[C@H]1N2C(=O)NCc1ccc(C(F)(F)F)cc1,2,/,/,/,2,/,/,/
NS(=O)(=O)c1ccc(-c2ccc(C=C3C(=O)NC(=O)NC3=O)o2)cc1,-1,-4,26,1,2,10,/,/
Cc1cc(N(CCCl)CCCl)ccc1C=Cc1ccncn1,-19,/,/,/,/,/,/,/
O=C1NC(=O)C(=Cc2ccc(-c3cc(Cl)ccc3[N+](=O)[O-])o2)C(=O)N1,7,-9,14,15,/,/,/,/
O=c1[nH]c(O)c(C=Nc2ccc(Cl)c(C(F)(F)F)c2)c(=O)[nH]1,-1,-11,10,1,1,-13,/,/
CCOc1cccc(N2C(=O)CC(=O)NC2=O)c1,-1,-15,59*,-36,3,-4,-22,3
Cc1cc(C)cc(-n2c(O)c(C=Nc3ccc(N4CCOCC4)cc3)c(=O)[nH]c2=S)c1,2,-7,15,-3,0,8,/,/
CN1C(=O)C(=Cc2ccc(N3CCCCCC3)o2)C(=O)N(C)C1=S,1,-3,10,-7,0,9,/,/
CCN1CCC(NCC2CCCCC2)CC1,-1,-6,6,11,3,-9,/,/
Cc1cc(/C=C2/C(=O)NC(=O)N(Cc3ccco3)C2=O)c(C)n1-c1ccccc1O,4,-4,49*,-21,12,2,-17,11
Cc1ccc(N2C(=O)CC(=O)NC2=O)cc1Cl,6,7,45*,-24,0,-9,-3,33
CC1=CC(O)C(O)C2(C)C1CC1OC(=O)CC3C(C)C(O)C(=O)C2C13CO (stereo not given),0,/,/,/,/,/,/,/
COC(=O)C1=C(c2c(C)noc2C)C[C@@H]2CC[C@H]1N2C(=O)NCCCOC(C)C,0,/,/,/,1,/,/,/
CCN(CC)c1ccc(N=Cc2c(O)n(-c3ccc(Cl)cc3)c(=O)[nH]c2=O)cc1,0,-11,7,-1,1,13,/,/
CN1CCc2cc3c(c4c2C1Cc1ccccc1-4)OCO3 (stereo not given),0,-7,44*,30,5,12,-6,82*
SMILES,DAGLB inh,GPR7 antagonist,HCV NS3 hel inh,DNA FID counter-1,GRK2 aptamer HTS,HCV core dimer,NS3 hel confirm,DNA FID counter-2
CC(=O)N1CCN(c2ccc(N=Cc3c(O)n(-c4ccc(Cl)cc4)c(=O)[nH]c3=O)cc2)CC1,5,-9,43*,-28,4,30,-11,-27
Cn1cccc1/C=C1\C(=O)NC(=O)N(Cc2ccccc2)C1=O,15,-7,13,-25,2,5,/,/
O=C1CN(O)C(c2ccccc2)=c2cc(Br)ccc2=N1,-1,-13,-2,0,0,-7,/,/
CN(C)c1ccc(N=Cc2c(O)n(CCC3=CCCCC3)c(=O)[nH]c2=O)cc1,4,-5,40*,2,0,2,-1,-8
O=C1NC(=O)N(Cc2ccco2)C(=O)/C1=C/c1cccn1CCOc1ccccc1Cl,25,-5,43*,-19,1,17,2,-1
OCCCCO,-2,/,/,/,3,/,/,/
Cc1ccc2c(c1)C1C[N+](C)(CC(=O)c3ccc(Cl)cc3Cl)CCC1N2C(=O)c1ccc(F)cc1 (stereo not given),1,/,/,/,0,/,/,/
CCCCN1C(=O)/C(=C\c2ccco2)C(=O)N(CCc2ccccc2)C1=O,29,-10,38*,-28,0,25,69*,15
O=C1NC(=O)N(Cc2ccccc2)C(=O)/C1=C\c1ccco1,6,-5,39*,-17,8,3,20,24
O=C(O)c1ccccc1-c1ccc(C=C2C(=O)N(c3ccccc3)C(=S)N(c3ccccc3)C2=O)o1,4,12,42*,-20,/,10,69*,9
O=C1NC(=O)N(Cc2ccc(F)cc2)C(=O)/C1=C\C=C\c1ccco1,13,-5,41*,-10,11,13,32,20
CN1CCCN(C(=O)COc2ccc(F)cc2F)CC1,0,-13,4,0,4,-4,/,/
CCCCN1C(=O)/C(=C/c2ccc(N(C)C)cc2)C(=O)N(Cc2ccco2)C1=O,13,3,26,-28,0,34,/,/
COc1cccc(N2C(=O)CC(=O)NC2=O)c1,-3,9,28,-21,2,2,/,/
O=C1NC(=O)C(=Cc2ccc(-c3ccccc3[N+](=O)[O-])o2)C(=O)N1,8,16,45*,5,0,1,-22,20
O=c1[nH]c(=S)n(-c2ccc(Br)cc2)c(O)c1C=Nc1ccc(N2CCOCC2)cc1,5,-6,37*,-11,0,18,11,-14
